Measured values reported in the EternaBench riboswitch data.

System: MS2 coat protein
Experiment: apparent Kd, MS2 coat protein; higher = weaker binding; RNA-MaP array; FMN 200 µM where present
In short: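 Stalled E. coli RNA polymerase transcribed the designs on Illumina sequencing-chip clusters. SNAP-549-labelled MS2 coat protein was titrated from 0.7 or 1.5 nM, doubling to 3 µM, without and then with constant ligand, in 100 mM Tris-HCl pH 7.5, 80 mM KCl, 4 mM MgCl2, BSA, DTT, yeast tRNA and Tween-20. Per-cluster binding curves were fitted to green signal normalised to red-channel RNA signal and control-cluster median Fmax. The apparent Kd is the median of the filtered fits.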

[1] = designed as: OFF switch for flavin mononucleotide, no ligand
[2] = ligand present: flavin mononucleotide, designed as: OFF switch for flavin mononucleotide
[3] = designed as: ON switch for flavin mononucleotide, no ligand
[4] = ligand present: flavin mononucleotide, designed as: ON switch for flavin mononucleotide

| Sequence | apparent Kd [1] [nM] | apparent Kd [2] [nM] | apparent Kd [3] [nM] | apparent Kd [4] [nM] |
| --- | --- | --- | --- | --- |
| GUCGUUUAUGUAGGAUAUGCGAGGCGAGCCUAAGCAGAAGGACAUGAGGAUCACCCAUGUAUUGCGGUCUGCGUUCAGAUCGCU | 45 | 174 | – | – |
| CUGUUAUUGAUCCAUUUUUUCAACAUGAGGAUCACCCAUGUGCAGGAUAUCUUGUUUAUUUUCAUCGAGAAGGGCAUAUUCACG | 159 | 196 | – | – |
| CAGUACUGAGGAUAUACAUGAGGAUCACCCAUGUGCUUUAGCUAGGAUACUAGCACUAGUAGAAGGCAGUACUG | 13.9 | 23.6 | – | – |
| UUUUAACAUGAGGAUCACCCAUGUGAGGAUAUCGAAAUUUAUAUUAAUAUUAUUAAUACGAGAAGGCACAUUUU | 36.9 | 61.8 | – | – |
| CCUAAGGACACAGGAUAUAGCGUGGUGGCCGGGCUCCAACGGCGAGCGGCGCUAGAAGGGUGACCACAUGAGGAUCACCCAUGU | – | – | 506 | 161 |
| AACAGCUCGUCAGGAUAUACAACACUGCUUCGGCAGAAUGAUAAGAUAACAUGAGGAUCACCCAUGUAGAAGGGACGAGCUGAA | 6.01 | 8.32 | – | – |
| UUAUACGGUGAGGAUAUCUUCACUAAAGUGUGAAGAGAAGGCGCUACAUGAGGAUCACCCAUGUCUAUGGGCAG | 556 | 755 | – | – |
| AAGAAUAGAAAGAUUAAUAUGAAUACAUGAGGAUCACCCAUGUAGGAUAUCGACGUCAAUGACGUCGAGAAGGACAUAAAUAAU | 9.7 | 9.09 | – | – |
| AGACUGAAGCAAGGAUAUUGUAAGGUUAAUGUACAAGAAGGUGCUGUUUAUGUCUCUUAACAUGAGGAUCACCCAUGUUUUGGU | – | – | 23.9 | 19.9 |
| GGCGAACAGGCUAACAUGAGGAUCACCCAUGUGGACUCAUGGUAGGAUAUCGGGAAGGAGGAAACCGAGAAGGGCCGGUGAGCC | – | – | 61 | 34.1 |
| UAGAUGGGAGGAUAUGCGUAGAUACGGAUUCGUGUGGUGCUACAUGAGGAUCACCCAUGUAGAAGGCCCGUCUU | 12.8 | 18.6 | – | – |
| AGCCUGAGUCGAGGAUAUUAUGGAUCCUUUAAUACAUGAGGAUCACCCAUGUAAUUAAUUAUACAUGAGAAGGUGACUCAGGCA | – | – | 265 | 25.1 |
| UGAGCCGGCACUGAGGAUAUUCAUAUUUAAACAUGAGGAUCACCCAUGUAGGCCAGAAGGCCUUGGGAGAAGGCAGGUCGGCUCU | – | – | 399 | 24.6 |
| AGUGCGAUGGGAGGAUAUCAUGGUCUAAUUAAUAAAAGGAUCACAUGAGGAUCACCCAUGUGUCAUGAGAAGGCCCUCGAGACC | – | – | 74.2 | 11.2 |
| UUUAUUUUUACAGGAUAUCAUCUAUAUAUCACAUGCACAUGUUUACAUGAGGAUCACCCAUGUUUUGAGAAGGGUAAUGAAACA | – | – | 79.6 | 59 |
| CCCAAACUUGGGCUUGGUGGUGCAUAGGAUAUCCUUGGACAUGAGGAUCACCCAUGUACAACUGUGGAGAAGGGUGCAGGACCU | – | – | 227 | 39.6 |
| GUGCUAUGAGGAUAUACGUUGGUGGGCAUCUGUGUGCUCCUACAUGAGGAUCACCCAUGUAGAAGGCAUGUCAC | 12.4 | 21.9 | – | – |
| AGAUAGAUAGCGAUAUGAUCGAGAGAUCAUGUCGCUAAAUUUAGAAGGACAUGAGGAUCACCCAUGUAGGAUAUGGGUAUAGAA | – | – | 404 | 149 |
| GGUAAGAAGUGCGUGAGCUACUUGAGAAGGCGACAUGAGGAUCACCCAUGUCUGUUCCUCAAGUUCGAGGAUAUCAGGUAGUUG | 7.42 | 9.06 | – | – |
| ACAUACAUUCGAGGAUAUCGGUGAACAAAUUAACGAGAAGGCGAAAUACUUUUUAAUCUUAUAAACAUGAGGAUCACCCAUGUA | – | – | 19.9 | 20.7 |
| UUCAGCUCGUGAGGAUAUACAUGUGCUGGAUACAGCACUAUUAUGUUCACAUGAGGAUCACCCAUGUAGAAGGCACGAGCUGAG | 16.6 | 21.4 | – | – |
| UUUAUAAAUUAGAAGGCGAGAUAAAUUACAAUAGACAUGAGGAUCACCCAUGUGUACCCAUGUUUUGAGGAUAUAGUCAUAUAU | – | – | 1140 | 624 |
| GUCAAGUGAGGAUAUGAUUGUACAACAGACUAGCAUCUGCAUCAGAAGGCACAUGAGGAUCACCCAUGUUUGUC | 17.5 | 17.7 | – | – |
| GUAGCUAUCGGAGGAUAUUCAUAAAACAUGAGGAUCACCCAUGUUAAAUUGGGAGAAGGCCGAUAGCUACAAGAGCGAAAGCUC | – | – | 5.85 | 4.76 |
| CCUAAGGACACAGGAUAUAGCGUGGUGGCCGGACUCCAACAGCGAGCGGCGCUAGAAGGGUGACCACAUGAGGAUCACCCAUGU | – | – | 709 | 370 |
| GGAUGACAAAGUCAUCCAAUACGAACAUGAGGAUCACCCAUGUAGGAUAUGCUACAUGAGGAUCACCAGAAGGACAUGUGCCUU | 123 | 135 | – | – |
| AGUAACAGAGGAUAUACUAUUUUAUGUAUUUAUUAUUUUGAACAUGAGGAUCACCCAUGUAGAAGGCUGAAUAA | 27.1 | 22 | – | – |
